Source: PubChem
Fh CTSL1 inh: blocks F. hepatica cathepsin L1 in PFM18AAP counter-screen. recombinant F. hepatica cathepsin L1, Z-Leu-Arg-MCA fluorescence. inhibition, % at 5.96 µM. 300,000 tested, 0.49% active;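 active means inhibition above the mean of all tested compounds plus 3 SD, set per screening campaign, cut at about 17% in these data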;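 further: 0% = plate median of test compound wells and 100% = 1 µM Z-Phe-Ala-diazomethylketone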
GSTO1 inh: blocks human GSTO1 in RBBP9 counter-screen; 300,000 tested, 1.1% active; inhibition, % at 5.96 µM; P78417; recombinant GSTO1, activity-based probe fluorescence polarization;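 active means inhibition above the campaign mean inhibition plus 3 SD, cut at about 35% in these data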;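 further: 0% = GSTO1-1 with DMSO and 100% = wells lacking GSTO1-1 enzyme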
Target sequence (P78417 whole entry, looked up): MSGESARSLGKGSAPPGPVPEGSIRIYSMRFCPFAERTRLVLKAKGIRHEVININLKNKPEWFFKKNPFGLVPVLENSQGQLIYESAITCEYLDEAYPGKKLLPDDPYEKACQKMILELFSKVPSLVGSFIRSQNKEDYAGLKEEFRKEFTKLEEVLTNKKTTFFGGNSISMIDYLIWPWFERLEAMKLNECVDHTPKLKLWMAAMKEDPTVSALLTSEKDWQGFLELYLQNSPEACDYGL
PP5 primary: blocks human protein phosphatase 5 activity; purified PP5c, OMFP substrate fluorescence; P53041; inhibition, % at 6.7 µM; AID 1987; 320,000 tested, 0.18% active;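 active means inhibition above the campaign's mean inhibition across all tested compounds plus 3 SD, cut at about 9.5% in these data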;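 further: 0% = DMSO only and 100% = 100 µM cantharidin control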
UCH37 DUB inh: human UCH37 deubiquitinating enzyme inhibition; purified proteasome/UCH37, Ub-AMC cleavage fluorescence; AID 588478; inhibition, % (concentration not given with the values); Q9Y5K5; 330,000 tested, 0.33% active;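 active means mean inhibition over replicate wells above about 20%, limit read from the data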;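 further: 0% = compound-free wells with enzyme and 100% = wells lacking proteasome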
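system = Proteasome-associated human UCH37 deubiquitinase | amount = 0.15 nM proteasome as dispensed | medium = pH 7.4 Tris-HCl (50 mM) with ovalbumin, ATP-MgCl2, DTT | incubation = 30 min preincubation with enzyme, 25 min cleavage at room temperature | detection = AMC fluorescence 355/460 nm | read-out basis = percent inhibition | controls = no-proteasome and no-compound wells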
PAD4 inh: inhibitors of human PAD4; Q9UM07; inhibition, % at 6.36 µM; recombinant PAD4, RCA probe fluorescence polarization; 330,000 tested, 0.41% active;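 active means percent inhibition above a cutoff equal to the mean of all tested compounds plus 3 SD, cut at about 15% in these data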;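 further: 0% = PAD4 with RCA probe and DMSO and 100% = probe without PAD4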
Apaf-1 inh: human Apaf-1 inhibition. O14727. reconstituted apoptosome caspase-3 activity, DEVD-Rh110 fluorescence. inhibition, % at 20 µM. 330,000 tested, 0.71% active; active means inhibition of at least 40% at 20 µM;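 further: plate controls were DMSO wells for no effect and DEVD-CHO caspase inhibitor wells for full effect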
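Material: cell-free apoptosome with Apaf-1, procaspase-3 and caspase-9; Buffer or medium: Hepes pH 7.5 with detergent and BSA; Reagent: cytochrome c trigger plus (Z-DEVD)2-Rh110 caspase-3 substrate; Times: compound with Apaf-1, dATP, procaspase-3 30 min, then 50 min reaction, room temperature; Technique: Rh110 fluorescence intensity.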
PAD4 FP conf: confirmation of human PAD4 inhibitors; 1,200 tested, 28% active; recombinant PAD4, RCA probe fluorescence polarization; AID 488796; shares compounds with PAD4 inh; inhibition, % at 6.36 µM;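 active means mean inhibition across replicates above the hit cutoff set by the earlier primary screen, cut at about 15% in these data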;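 further: inhibitors block active-site labeling by the probe so polarization falls; 0% = PAD4 with probe and DMSO and 100% = probe without PAD4 enzyme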
An asterisk follows results filed as active; . = no result given. Hits are enriched below; roughly 2% of the tested compounds scored in any of these assays.

SMILES | Fh CTSL1 inh | GSTO1 inh | PP5 primary | UCH37 DUB inh | PAD4 inh | Apaf-1 inh | PAD4 FP conf
CN1CCCc2cc(C=O)ccc21 | 2 | 7 | -2 | 10 | 4 | 2 | .
COc1cc(SC#N)ccc1N=Cc1c(C)[nH]n(-c2ccc(Cl)cc2)c1=O | 3 | -14 | 0 | 7 | 30* | 25 | 37*
COc1cccc(C(=O)OCC(=O)c2c(N)n(C)c(=O)n(C)c2=O)c1 | . | . | -1 | 1 | 22* | 1 | 5
CC(CC1CC(C)OC1=O)=NNC(N)=S (configuration not stated) | . | . | . | 1 | . | . | .
COc1ccc(NC(=O)CC(C)=NNC(=O)C(=O)Nc2cccc(Cl)c2C)c(OC)c1 | . | . | . | -1 | . | . | .
CS/C(=N\S(=O)(=O)c1cccs1)NC(=O)CSc1nc2ccccc2s1 | -1 | -26 | 0 | 6 | 18* | -6 | 7
COc1ccccc1C1CC(c2cccs2)=Nc2ccccc2S1 (configuration not stated) | -2 | 1 | 1 | 3 | 23* | 4 | 2
Cc1cc([N+](=O)[O-])nn1CCCC(=O)Nc1ccc2c(c1)OCO2 | 6 | 1 | 0 | 2 | 15* | -9 | 0
COc1ccc(OC)c(N(C)S(=O)(=O)c2ccc3c(c2)N(C(C)=O)CCO3)c1 | -2 | 2 | 3 | 0 | 18* | -3 | -2
CC1(OC(=O)C2CCCC2)C(=O)C=C2C=C(c3ccsc3)N(Cc3ccccc3)C=C2C1=O (configuration not stated) | -1 | 12 | 9 | -1 | -9 | 23 | .
Cc1ccc(NC2CNC(=O)NC2=O)cc1C (configuration not stated) | . | . | . | 2 | . | . | .
CCOC(=O)C1(C)C=C(Nc2ccc(O)cc2)C(=O)N1c1ccc(O)cc1 (configuration not stated) | 9 | 89* | 8 | 4 | 85* | 16 | 6
COc1ccc(Cl)cc1Nc1nc(C)nc2c1oc1ccccc12 | 3 | 1 | 1 | -187 | 15* | 12 | -15
O=c1oc(-c2ccco2)nc2ccccc12 | 6 | -5 | 1 | 0 | 1 | 8 | .
O=C(CCc1ccc(S(=O)(=O)N2CCOCC2)cc1)NN=Cc1ccc(F)cc1F | . | . | . | 0 | . | . | .
Cn1cccc1/C=C1\SC(=S)N(NC(=O)c2ccccc2Cl)C1=O | 3 | 0 | 4 | . | 18* | . | 2
COc1ccc(OC)c(/C=N/Nc2nncn2/N=C/c2cc(OC)ccc2OC)c1 | 4 | 12 | 0 | . | 21* | -3 | 4
CCn1cc(C=NN=C2CCC3C4CCc5cc(O)ccc5C4CC[C@]23C)c(C)n1 (some centres not stated) | . | . | . | 5 | . | . | .
CC1=NN(c2ccccc2)C(=O)/C1=C\c1cc(C)n(C)c1C | 4 | -2 | 0 | 9 | 2 | 10 | .
COc1cccc(NC2c3ccccc3C(=O)N2Cc2ccccc2Cl)c1 (configuration not stated) | 5 | -2 | 4 | 6 | -1 | 16 | .
COc1ccc(CCNC(=O)CCCCC(=O)NCCc2ccc(OC)c(OC)c2)cc1OC | -4 | -2 | -2 | 3 | 2 | -16 | .
CCn1ncc(C=NNC(=O)c2ccc3c(c2)c(C)c(C)n3Cc2ccccc2)c1C | . | . | . | -13 | . | . | .
Nc1nonc1C(=NO)N1CCN(CCO)CC1 | . | . | . | 3 | . | . | .
O=C(Nc1ccc(Nc2ccccc2)cc1)c1ccccc1 | -1 | 3 | 0 | 6 | 46* | -5 | 0
Cc1ccc(C2=NN=C(NC(=O)CSc3nc(C)cc(C)n3)SC2)cc1 | 4 | 2 | 0 | 4 | 71* | 8 | 68*
Nn1c(SCc2ccccc2)nc2c(cnn2-c2ccccc2)c1=O | -1 | 5 | 3 | 6 | 18* | -3 | 3
Cn1c(N)c(C(=O)COC(=O)COc2ccc(Br)cc2)c(=O)n(C)c1=O | . | . | 1 | 1 | 171* | 4 | 8
Cc1ccc2oc(=O)c3cc(C(=O)NCCCN4CC(C)CC(C)C4)sc3c2c1 (configuration not stated) | 1 | 3 | 4 | -35 | -2 | 23 | .
CCOC(=O)c1ccc(NC(=O)CSC2=NC(=O)C(CC)C(=O)N2)cc1 (configuration not stated) | 0 | 0 | 4 | 9 | 21* | -12 | 20*
